Measurements: ChEMBL document CHEMBL2057152, “Synthesis and antibacterial activity against Clostridium difficile of novel demethylvancomycin derivatives” (2012)
In brackets after ≈: the same amount, converted by molar mass.

Legend:
Type in all cases: functional
[1] = Antibacterial activity against Clostridium difficile ATCC 43255 after 16 hrs by two-fold serial dilution method; conditions: Clostridioides difficile, ATCC 43255, 16 h
Summary of the method: (§1)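 CLSI agar dilution MIC. Compounds are dissolved in 50% water in DMSO as a stock, twofold serially diluted in sterile water, then diluted 10-fold into Mueller-Hinton agar. Organisms are grown in MH broth at 35 °C for 8 h and adjusted to 0.5 McFarland. They are applied to the drug-containing plates by multipoint inoculator and incubated at 35 °C for 16 h. Vancomycin and demethylvancomycin serve as controls.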

Enterococcus faecalis = test: Antibacterial activity against Enterococcus faecalis ATCC 700802 after 16 hrs by two-fold serial dilution method; conditions: ATCC 700802, 16 h; summary of the method: as §1
Clostridioides difficile [2] = test: Antibacterial activity against Clostridium difficile ATCC 700792 after 16 hrs by two-fold serial dilution method; conditions: ATCC 700792, 16 h; summary of the method: as §1
Clostridioides difficile [3] = test: Antibacterial activity against Clostridium difficile ATCC 700057 after 16 hrs by two-fold serial dilution method; conditions: ATCC 700057, 16 h; summary of the method: as §1
Clostridioides difficile [4] = test: Antibacterial activity against Clostridium difficile IQCC 23903 after 16 hrs by two-fold serial dilution method; conditions: IQCC 23903, 16 h; summary of the method: as §1
Clostridioides difficile [5] = test: Ratio of MIC for vancomycin to compound MIC for Clostridium difficile ATCC 700057 after 16 hrs by two-fold serial dilution method
Clostridioides difficile [6] = test: Ratio of MIC for demethylvancomycin to compound MIC for Clostridium difficile ATCC 43255 after 16 hrs by two-fold serial dilution method
Clostridioides difficile [7] = test: Ratio of MIC for demethylvancomycin to compound MIC for Clostridium difficile ATCC 700792 after 16 hrs by two-fold serial dilution method
Clostridioides difficile [8] = test: Ratio of MIC for demethylvancomycin to compound MIC for Clostridium difficile IQCC 23903 after 16 hrs by two-fold serial dilution method
Clostridioides difficile [9] = test: Ratio of MIC for vancomycin to compound MIC for Clostridium difficile IQCC 23903 after 16 hrs by two-fold serial dilution method
Clostridioides difficile [10] = test: Ratio of MIC for vancomycin to compound MIC for Clostridium difficile ATCC 43255 after 16 hrs by two-fold serial dilution method
Clostridioides difficile [11] = test: Ratio of MIC for demethylvancomycin to compound MIC for Clostridium difficile ATCC 700057 after 16 hrs by two-fold serial dilution method
Clostridioides difficile [12] = test: Ratio of MIC for vancomycin to compound MIC for Clostridium difficile ATCC 700792 after 16 hrs by two-fold serial dilution method

Structure (SMILES) | MIC [1] | MIC (Enterococcus faecalis) | MIC (Clostridioides difficile [2]) | MIC (Clostridioides difficile [3]) | MIC (Clostridioides difficile [4]) | Ratio (Clostridioides difficile [5]) | Ratio (Clostridioides difficile [6]) | Ratio (Clostridioides difficile [7]) | Ratio (Clostridioides difficile [8]) | Ratio (Clostridioides difficile [9]) | Ratio (Clostridioides difficile [10]) | Ratio (Clostridioides difficile [11]) | Ratio (Clostridioides difficile [12])
COc1ccc(CN[C@@]2(C)C[C@H](O[C@H]3[C@H](Oc4c5cc6cc4Oc4ccc(cc4Cl)[C@@H](O)[C@@H](NC(=O)[C@H](N)CC(C)C)C(=O)N[C@@H](CC(N)=O)C(=O)N[C@H]6C(=O)N[C@H]4C(=O)N[C@H](C(=O)N[C@H](C(=O)O)c6cc(O)cc(O)c6-c6cc4ccc6O)[C@H](O)c4ccc(c(Cl)c4)O5)O[C@H](CO)[C@@H](O)[C@@H]3O)O[C@@H](C)[C@H]2O)cc1 | 0.5 µg/mL (≈ 0.321 µM) | 16 µg/mL (≈ 10.3 µM) | 1 µg/mL (≈ 0.643 µM) | 0.5 µg/mL (≈ 0.321 µM) | 0.5 µg/mL (≈ 0.321 µM) |  |  |  |  |  |  |  | 
CC(C)C[C@@H](N)C(=O)N[C@H]1C(=O)N[C@@H](CC(N)=O)C(=O)N[C@H]2C(=O)N[C@H]3C(=O)N[C@H](C(=O)N[C@H](C(=O)O)c4cc(O)cc(O)c4-c4cc3ccc4O)[C@H](O)c3ccc(c(Cl)c3)Oc3cc2cc(c3O[C@@H]2O[C@H](CO)[C@@H](O)[C@H](O)[C@H]2O[C@H]2C[C@](C)(NCc3ccc(F)cc3)[C@H](O)[C@H](C)O2)Oc2ccc(cc2Cl)[C@H]1O | 0.5 µg/mL (≈ 0.324 µM) | 16 µg/mL (≈ 10.4 µM) | 0.5 µg/mL (≈ 0.324 µM) | 0.5 µg/mL (≈ 0.324 µM) | 0.5 µg/mL (≈ 0.324 µM) |  |  |  |  |  |  |  | 
CC(C)C[C@@H](N)C(=O)N[C@H]1C(=O)N[C@@H](CC(N)=O)C(=O)N[C@H]2C(=O)N[C@H]3C(=O)N[C@H](C(=O)N[C@H](C(=O)O)c4cc(O)cc(O)c4-c4cc3ccc4O)[C@H](O)c3ccc(c(Cl)c3)Oc3cc2cc(c3O[C@@H]2O[C@H](CO)[C@@H](O)[C@H](O)[C@H]2O[C@H]2C[C@](C)(NCc3ccc(Cl)cc3)[C@H](O)[C@H](C)O2)Oc2ccc(cc2Cl)[C@H]1O | 0.25 µg/mL (≈ 0.16 µM) | 16 µg/mL (≈ 10.3 µM) | 0.25 µg/mL (≈ 0.16 µM) | 0.5 µg/mL (≈ 0.321 µM) | 0.25 µg/mL (≈ 0.16 µM) | 2 | 2 | 2 | 2 | 2 | 2 | 2 | 2
CC(C)C[C@@H](N)C(=O)N[C@H]1C(=O)N[C@@H](CC(N)=O)C(=O)N[C@H]2C(=O)N[C@H]3C(=O)N[C@H](C(=O)N[C@H](C(=O)O)c4cc(O)cc(O)c4-c4cc3ccc4O)[C@H](O)c3ccc(c(Cl)c3)Oc3cc2cc(c3O[C@@H]2O[C@H](CO)[C@@H](O)[C@H](O)[C@H]2O[C@H]2C[C@](C)(NCc3ccc(Br)cc3)[C@H](O)[C@H](C)O2)Oc2ccc(cc2Cl)[C@H]1O | 0.25 µg/mL (≈ 0.156 µM) | 8 µg/mL (≈ 4.99 µM) | 0.25 µg/mL (≈ 0.156 µM) | 0.25 µg/mL (≈ 0.156 µM) | 0.25 µg/mL (≈ 0.156 µM) | 2 | 2 | 2 | 2 | 2 | 2 | 2 | 2
CC(C)C[C@@H](N)C(=O)N[C@H]1C(=O)N[C@@H](CC(N)=O)C(=O)N[C@H]2C(=O)N[C@H]3C(=O)N[C@H](C(=O)N[C@H](C(=O)O)c4cc(O)cc(O)c4-c4cc3ccc4O)[C@H](O)c3ccc(c(Cl)c3)Oc3cc2cc(c3O[C@@H]2O[C@H](CO)[C@@H](O)[C@H](O)[C@H]2O[C@H]2C[C@](C)(NCc3cc4ccccc4o3)[C@H](O)[C@H](C)O2)Oc2ccc(cc2Cl)[C@H]1O | 1 µg/mL (≈ 0.639 µM) | 8 µg/mL (≈ 5.11 µM) | 1 µg/mL (≈ 0.639 µM) | 0.5 µg/mL (≈ 0.319 µM) | 0.5 µg/mL (≈ 0.319 µM) |  |  |  |  |  |  |  | 
CC(C)C[C@@H](N)C(=O)N[C@H]1C(=O)N[C@@H](CC(N)=O)C(=O)N[C@H]2C(=O)N[C@H]3C(=O)N[C@H](C(=O)N[C@H](C(=O)O)c4cc(O)cc(O)c4-c4cc3ccc4O)[C@H](O)c3ccc(c(Cl)c3)Oc3cc2cc(c3O[C@@H]2O[C@H](CO)[C@@H](O)[C@H](O)[C@H]2O[C@H]2C[C@](C)(NCc3ccco3)[C@H](O)[C@H](C)O2)Oc2ccc(cc2Cl)[C@H]1O | 0.5 µg/mL (≈ 0.33 µM) | 32 µg/mL (≈ 21.1 µM) | 0.5 µg/mL (≈ 0.33 µM) | 0.5 µg/mL (≈ 0.33 µM) | 0.5 µg/mL (≈ 0.33 µM) |  |  |  |  |  |  |  | 
CC(C)C[C@@H](N)C(=O)N[C@H]1C(=O)N[C@@H](CC(N)=O)C(=O)N[C@H]2C(=O)N[C@H]3C(=O)N[C@H](C(=O)N[C@H](C(=O)O)c4cc(O)cc(O)c4-c4cc3ccc4O)[C@H](O)c3ccc(c(Cl)c3)Oc3cc2cc(c3O[C@@H]2O[C@H](CO)[C@@H](O)[C@H](O)[C@H]2O[C@H]2C[C@](C)(NCc3cccs3)[C@H](O)[C@H](C)O2)Oc2ccc(cc2Cl)[C@H]1O | 0.5 µg/mL (≈ 0.326 µM) | 32 µg/mL (≈ 20.9 µM) | 0.5 µg/mL (≈ 0.326 µM) | 0.5 µg/mL (≈ 0.326 µM) | 0.5 µg/mL (≈ 0.326 µM) |  |  |  |  |  |  |  | 
CCCCCCCCCCCCCN[C@@]1(C)C[C@H](O[C@H]2[C@H](Oc3c4cc5cc3Oc3ccc(cc3Cl)[C@@H](O)[C@@H](NC(=O)[C@H](N)CC(C)C)C(=O)N[C@@H](CC(N)=O)C(=O)N[C@H]5C(=O)N[C@H]3C(=O)N[C@H](C(=O)N[C@H](C(=O)O)c5cc(O)cc(O)c5-c5cc3ccc5O)[C@H](O)c3ccc(c(Cl)c3)O4)O[C@H](CO)[C@@H](O)[C@@H]2O)O[C@@H](C)[C@H]1O | 1 µg/mL (≈ 0.618 µM) | 4 µg/mL (≈ 2.47 µM) | 2 µg/mL (≈ 1.24 µM) | 2 µg/mL (≈ 1.24 µM) | 1 µg/mL (≈ 0.618 µM) |  |  |  |  |  |  |  | 
CC(C)=CCC/C(C)=C/CN[C@@]1(C)C[C@H](O[C@H]2[C@H](Oc3c4cc5cc3Oc3ccc(cc3Cl)[C@@H](O)[C@@H](NC(=O)[C@H](N)CC(C)C)C(=O)N[C@@H](CC(N)=O)C(=O)N[C@H]5C(=O)N[C@H]3C(=O)N[C@H](C(=O)N[C@H](C(=O)O)c5cc(O)cc(O)c5-c5cc3ccc5O)[C@H](O)c3ccc(c(Cl)c3)O4)O[C@H](CO)[C@@H](O)[C@@H]2O)O[C@@H](C)[C@H]1O | 0.5 µg/mL (≈ 0.318 µM) | 16 µg/mL (≈ 10.2 µM) | 0.5 µg/mL (≈ 0.318 µM) | 0.5 µg/mL (≈ 0.318 µM) | 0.5 µg/mL (≈ 0.318 µM) |  |  |  |  |  |  |  | 
CC(C)CCN[C@@]1(C)C[C@H](O[C@H]2[C@H](Oc3c4cc5cc3Oc3ccc(cc3Cl)[C@@H](O)[C@@H](NC(=O)[C@H](N)CC(C)C)C(=O)N[C@@H](CC(N)=O)C(=O)N[C@H]5C(=O)N[C@H]3C(=O)N[C@H](C(=O)N[C@H](C(=O)O)c5cc(O)cc(O)c5-c5cc3ccc5O)[C@H](O)c3ccc(c(Cl)c3)O4)O[C@H](CO)[C@@H](O)[C@@H]2O)O[C@@H](C)[C@H]1O | 1 µg/mL (≈ 0.664 µM) | 32 µg/mL (≈ 21.3 µM) | 1 µg/mL (≈ 0.664 µM) | 1 µg/mL (≈ 0.664 µM) | 0.5 µg/mL (≈ 0.332 µM) |  |  |  |  |  |  |  | 
CC(C)C[C@@H](N)C(=O)N[C@H]1C(=O)N[C@@H](CC(N)=O)C(=O)N[C@H]2C(=O)N[C@H]3C(=O)N[C@H](C(=O)N[C@H](C(=O)O)c4cc(O)cc(O)c4-c4cc3ccc4O)[C@H](O)c3ccc(c(Cl)c3)Oc3cc2cc(c3O[C@@H]2O[C@H](CO)[C@@H](O)[C@H](O)[C@H]2O[C@H]2C[C@](C)(NCC3CCCCC3)[C@H](O)[C@H](C)O2)Oc2ccc(cc2Cl)[C@H]1O | 1 µg/mL (≈ 0.653 µM) | 16 µg/mL (≈ 10.4 µM) | 1 µg/mL (≈ 0.653 µM) | 0.5 µg/mL (≈ 0.326 µM) | 0.5 µg/mL (≈ 0.326 µM) |  |  |  |  |  |  |  | 
CCC(CC)CN[C@@]1(C)C[C@H](O[C@H]2[C@H](Oc3c4cc5cc3Oc3ccc(cc3Cl)[C@@H](O)[C@@H](NC(=O)[C@H](N)CC(C)C)C(=O)N[C@@H](CC(N)=O)C(=O)N[C@H]5C(=O)N[C@H]3C(=O)N[C@H](C(=O)N[C@H](C(=O)O)c5cc(O)cc(O)c5-c5cc3ccc5O)[C@H](O)c3ccc(c(Cl)c3)O4)O[C@H](CO)[C@@H](O)[C@@H]2O)O[C@@H](C)[C@H]1O | 2 µg/mL (≈ 1.32 µM) | 32 µg/mL (≈ 21.1 µM) | 2 µg/mL (≈ 1.32 µM) | 2 µg/mL (≈ 1.32 µM) | 2 µg/mL (≈ 1.32 µM) |  |  |  |  |  |  |  | 
CC(C)C[C@@H](N)C(=O)N[C@@H]1C(=O)N[C@@H](CC(N)=O)C(=O)N[C@H]2C(=O)N[C@H]3C(=O)N[C@H](C(=O)N[C@H](C(=O)O)c4cc(O)cc(O)c4-c4cc3ccc4O)[C@H](O)c3ccc(c(Cl)c3)Oc3cc2cc(c3O[C@@H]2O[C@H](CO)[C@@H](O)[C@H](O)[C@H]2O[C@H]2C[C@](C)(N)C(O)[C@H](C)O2)Oc2ccc(cc2Cl)[C@H]1O (stereo partly specified) [DEMETHYLVANCOMYCIN] | 0.5 µg/mL (≈ 0.348 µM) | > 32 µg/mL | 0.5 µg/mL (≈ 0.348 µM) | 0.5 µg/mL (≈ 0.348 µM) | 0.5 µg/mL (≈ 0.348 µM) |  |  |  |  |  |  |  | 
CN[C@H](CC(C)C)C(=O)N[C@H]1C(=O)N[C@@H](CC(N)=O)C(=O)N[C@H]2C(=O)N[C@H]3C(=O)N[C@H](C(=O)N[C@H](C(=O)O)c4cc(O)cc(O)c4-c4cc3ccc4O)[C@H](O)c3ccc(c(Cl)c3)Oc3cc2cc(c3O[C@@H]2O[C@H](CO)[C@@H](O)[C@H](O)[C@H]2O[C@H]2C[C@](C)(N)[C@H](O)[C@H](C)O2)Oc2ccc(cc2Cl)[C@H]1O [VANCOMYCIN] | 1 µg/mL (≈ 0.69 µM) | 32 µg/mL (≈ 22.1 µM) | 1 µg/mL (≈ 0.69 µM) | 0.5 µg/mL (≈ 0.345 µM) | 0.5 µg/mL (≈ 0.345 µM) |  |  |  |  |  |  |  | 
